pEC50, pIC50: −log10 of the molar value. Calls of active or inactive are those of the source. The calls are words filed in the database; no cut-off is given here.

Data on six compounds can be found in ChEMBL document CHEMBL2146385, “Synthesis and antiviral evaluation of bis(POM) prodrugs of (E)-[4'-phosphono-but-2'-en-1'-yl]purine nucleosides” (Eur J Med Chem, 2012).

One series has as its system Felid alphaherpesvirus 1. The experiment in a line: Antiviral activity against Feline herpesvirus infected in CRFK cells assessed as inhibition of virus-induced cytopathicity after 3 days. In kind it is functional, organism-based. Conditions: Felid alphaherpesvirus 1, CRFK, 72 h. A general note: Cytopathic effects are the visible damage that an infection or toxin causes in cultured cells.

A short description of series [1]: Cytotoxicity against CRFK cells after 3 days. The format is cell-based, Felis catus. As to conditions: cat.
The next series relates to Vaccinia virus. The experiment in a line: Antiviral activity against Vaccinia virus infected in HEL assessed as inhibition of virus-induced cytopathicity after 3 days. In kind it is functional, organism-based. Conditions: Orthopoxvirus vaccinia, 72 h.
The test system of series [2] is Human alphaherpesvirus 1. In words: Antiviral activity against HSV1 KOS infected in HEL assessed as inhibition of virus-induced cytopathicity after 3 days. In kind it is functional, organism-based. Conditions: Human alphaherpesvirus 1, KOS, 72 h.
Another series has as its system Human alphaherpesvirus 2. In words: Antiviral activity against HSV2 G infected in HEL assessed as inhibition of virus-induced cytopathicity after 3 days. As to conditions: Human alphaherpesvirus 2, strain G, 72 h. In kind it is functional, organism-based. Put shortly: (§1)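 Confluent cell monolayers infected with 100 CCID50 of virus in the presence of test compound at 100, 20,... μM. Cytopathicity was scored once it was complete in untreated infected controls.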

The subject of series [3] is Human alphaherpesvirus 1. The experiment in a line: Antiviral activity against acyclovir-resistant thymidine kinase deficient HSV1 KOS infected in HEL assessed as inhibition of virus-induced cytopathicity after 3 days. In kind it is functional, organism-based. Conditions: Human alphaherpesvirus 1, KOS, 72 h.
For series [4], the system named is Human alphaherpesvirus 3. The experiment in a line: Antiviral activity against VZV OKA expressing thymidine kinase infected in HEL cells assessed as inhibition of virus-induced cytopathogenicity after 3 days. In kind it is functional, cell-based. As to conditions: Human alphaherpesvirus 3, strain Oka vaccine, 72 h.
The subject of series [5] is Human alphaherpesvirus 3. In words: Antiviral activity against thymidine kinase-deficient VZV 07/1 infected in human HEL cells assessed as reduction of virus-induced cytopathogenicity after 3 days. In kind it is functional, organism-based. As to conditions: Human alphaherpesvirus 3, 07/1, HEL, 72 h.
The nature of series [6]: Cytotoxicity against HEL assessed as minimum compound concentration causes microscopically detectable alteration of cell morphology after 3 days. The format is cell-based. As to conditions: human, HEL cells.
Series [7] is described as follows: Cytotoxicity against HEL after 3 days. In kind it is cell-based. As to conditions: human, HEL cells. Put shortly: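 HEL cells were seeded at 5×10^3 cells/well and allowed to grow for 24 h, then given medium with varying compound concentrations. After 3 days at 37 °C, cells were counted with a Coulter counter.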
Series [8] relates to Human immunodeficiency virus 1. The experiment in a line: Antiviral activity against HIV1 3B infected in human CEM cells assessed as inhibition of virus-induced giant cell formation after 4 days. The format is functional, organism-based. As to conditions: Human immunodeficiency virus 1, 3B, CCRF-CEM, 96 h. Put shortly: (§2)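 Human CEM cells (~3×10^5 cells/cm3) were infected with 100 CCID50 of HIV-1(IIIB) or HIV-2(ROD) per ml and seeded into wells containing compound dilutions. After 4 days at 37 °C, giant cell formation was examined microscopically.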

Series [9] deals with Human immunodeficiency virus 2. The experiment in a line: Antiviral activity against HIV2 ROD infected in human CEM cells assessed as inhibition of virus-induced giant cell formation after 4 days. The format is functional, organism-based. As to conditions: Human immunodeficiency virus 2, ISOLATE ROD, CCRF-CEM, 96 h. Put shortly:
as §2

The next series concerns L1210. The experiment in a line: Cytotoxicity against mouse L1210 cells. The format is cell-based.
The next series concerns CCRF-CEM. The experiment in a line: Cytotoxicity against human CEM cells. In kind it is cell-based.
The test system of the next series is HeLa. In words: Cytotoxicity against human HeLa cells. In kind it is cell-based.
A short description of series [10]: Selectivity index, ratio of CC50 for human CEM cells to EC50 for HIV2 ROD. Conditions: read-out: Ratio CC50/EC50. In kind it is toxicity, cell-based, CCRF-CEM.
The subject of series [11] is Vesicular stomatitis virus. The experiment in a line: Antiviral activity against Vesicular stomatitis virus infected in MDCK assessed as inhibition of virus-induced cytopathicity after 3 days. In kind it is functional, organism-based.
The subject of series [12] is Influenza A virus. In words: Antiviral activity against Influenza A virus H1N1 infected in MDCK assessed as inhibition of virus-induced cytopathicity after 3 days. In kind it is functional, organism-based.
For series [13], the system named is Influenza A virus. In words: Antiviral activity against Influenza A virus H3N2 infected in MDCK assessed as inhibition of virus-induced cytopathicity after 3 days. In kind it is functional, organism-based.
In the next series the test system is Influenza B virus. In words: Antiviral activity against Influenza B virus infected in MDCK assessed as inhibition of virus-induced cytopathicity after 3 days. The format is functional, organism-based.
Another series deals with Human respirovirus 3. The experiment in a line: Antiviral activity against Parainfluenza-3 virus infected in african green monkey Vero assessed as inhibition of virus-induced cytopathicity after 3 days. The format is functional, organism-based. Put shortly: as §1
Series [14] relates to Mammalian orthoreovirus 1. The experiment in a line: Antiviral activity against Reovirus-1 infected in african green monkey Vero assessed as inhibition of virus-induced cytopathicity after 3 days. In kind it is functional, organism-based. Put shortly:
as §1

Another series concerns Sindbis virus. The experiment in a line: Antiviral activity against Sindbis virus infected in african green monkey Vero assessed as inhibition of virus-induced cytopathicity after 3 days. The format is functional, organism-based. Put shortly: as §1
The test system of another series is Punta Toro virus. In words: Antiviral activity against Punta Toro virus infected in african green monkey Vero assessed as inhibition of virus-induced cytopathicity after 3 days. In kind it is functional, organism-based. Put shortly:
as §1

Series [15] relates to Vesicular stomatitis virus. The experiment in a line: Antiviral activity against Vesicular stomatitis virus infected in human HeLa assessed as inhibition of virus-induced cytopathicity after 3 days. The format is functional, organism-based.
A further series relates to Coxsackievirus B4. In words: Antiviral activity against Coxsackievirus B4 infected in human HeLa assessed as inhibition of virus-induced cytopathicity after 3 days. The format is functional, organism-based. Put shortly: as §1
In series [16] the test system is Respiratory syncytial virus. The experiment in a line: Antiviral activity against Respiratory syncytial virus infected in human HeLa assessed as inhibition of virus-induced cytopathicity after 3 days. In kind it is functional, organism-based. Put shortly: as §1

What is called pEC50 is the negative decadic logarithm of the EC50, by convention in mol/L. In general, CC50 refers to the concentration that lowers cell viability or growth by half. For the compound `Nc1nc2c(ncn2COC(CO)CO)c(=O)[nH]1` [GANCICLOVIR], the pEC50 in the series with Felid alphaherpesvirus 1 was 5.92. Also, the CC50 at 72 h in series [1] was over 100 µM.

What is called pIC50 is the negative decadic logarithm of the IC50, by convention in mol/L. Turning to `CC(C)(C)C(=O)OCOP(=O)(C/C=C/Cn1cnc2c(N)nc(N)nc21)OCOC(=O)C(C)(C)C`, the pEC50 with Vaccinia virus was under 4.70; in the series with Human alphaherpesvirus 1 [2], 4.70; in the series on Human alphaherpesvirus 2, 4.70; in the series with Human alphaherpesvirus 1 [3], 4.70; with Human alphaherpesvirus 3 [4], 5.17; with Human alphaherpesvirus 3 [5], 4.92. The pEC50 in series [8] was 5.18; in [9] it was 5.20. The MCC at 72 h in series [6] was over 100 µM. This compound displayed a CC50 at 72 h in series [7] of 36 µM. Besides, the pIC50 is 3.89 with L1210, 4.34 with CCRF-CEM and 3.89 in the series on HeLa. In [10], the selectivity ratio came out at 7.3. Further, the result (in series [11]; in the series on Influenza A virus [12]; in the series with Influenza A virus [13]; with Influenza B virus; in the series on Human respirovirus 3; in series [14]) was inactive. Moreover, the outcome (in the series with Sindbis virus; in the series with Punta Toro virus; in series [15]; in the series on Coxsackievirus B4; in series [16]) was inactive.

`CC(C)(C)C(=O)OCOP(=O)(C/C=C/Cn1cnc2c(=O)[nH]c(N)nc21)OCOC(=O)C(C)(C)C`: the negative logarithm of the EC50 (pEC50) in the series on Vaccinia virus was 4.00; in the series on Human alphaherpesvirus 1 [2], 5.41; in the series with Human alphaherpesvirus 2, 5.11; in the series on Human alphaherpesvirus 1 [3], 5.24; in the series with Human alphaherpesvirus 3 [4] it was 5.98; with Human alphaherpesvirus 3 [5] it was 6.10. Further, the negative logarithm of the EC50 (pEC50) in the series with Felid alphaherpesvirus 1 was 4.96. For the same compound, the MCC at 72 h in [6] is over 100 µM. In addition, the figures for the half-maximal cytotoxic concentration (CC50) at 72 h in [7] and in series [1] were 4.1 µM and over 100 µM, respectively. Moreover, the result (in series [11]; in the series with Influenza A virus [12]; in the series on Influenza A virus [13]; with Influenza B virus; in the series with Human respirovirus 3; in series [14]) was inactive. The outcome (in the series on Sindbis virus; in the series with Punta Toro virus; in [15]; in the series on Coxsackievirus B4; in [16]) was inactive.

For `COc1nc(N)nc2c1ncn2C/C=C/CP(=O)(OCOC(=O)C(C)(C)C)OCOC(=O)C(C)(C)C`, the pEC50 with Vaccinia virus is 4.80; with Human alphaherpesvirus 1 [2], 5.22; in the series with Human alphaherpesvirus 2, 5.19; in the series with Human alphaherpesvirus 1 [3], 5.12; in the series with Human alphaherpesvirus 3 [4] it was 7.00; in the series on Human alphaherpesvirus 3 [5], 6.30. In addition, the negative logarithm of the EC50 (pEC50) in series [8] was under 6.40; in series [9], 6.55. For the same compound, the MCC at 72 h in [6] is over 100 µM. Also, the half-maximal cytotoxic concentration (CC50) at 72 h in [7] came out at 1.6 µM. Further, the results for the pIC50 in the series on L1210, with CCRF-CEM and with HeLa were 4.43, 5.10 and 4.43, respectively. Also, in series [10], the selectivity ratio amounted to 28.5. In addition, the result (in series [11]; in the series with Influenza A virus [12]; with Influenza A virus [13]; in the series with Influenza B virus; with Human respirovirus 3; in series [14]) was inactive. The result (in the series with Sindbis virus; in the series on Punta Toro virus; in series [15]; in the series on Coxsackievirus B4; in [16]) was inactive.

Consider `CC(C)(C)C(=O)OCOP(=O)(C/C=C/Cn1cnc2c(N)ncnc21)OCOC(=O)C(C)(C)C`, for which the pEC50 in the series with Vaccinia virus was under 4.00; in the series on Human alphaherpesvirus 1 [2], under 4.00; in the series with Human alphaherpesvirus 2, 4.35; in the series on Human alphaherpesvirus 1 [3], 4.70; in the series with Human alphaherpesvirus 3 [4], 4.90; in the series with Human alphaherpesvirus 3 [5] it was 4.87. The MCC at 72 h in [6] was over 100 µM. This compound yielded a 50% cytotoxic concentration (CC50) at 72 h in [7] of 11.6 µM. For the same compound, the result (in series [11]; in the series on Influenza A virus [12]; in the series on Influenza A virus [13]; in the series with Influenza B virus; in the series with Human respirovirus 3; in series [14]) was inactive. Moreover, the outcome (in the series on Sindbis virus; in the series on Punta Toro virus; in series [15]; in the series on Coxsackievirus B4; in series [16]) was inactive.

Turning to `CCCCNc1nc(N)nc2c1ncn2C/C=C/CP(=O)(OCOC(=O)C(C)(C)C)OCOC(=O)C(C)(C)C`, the negative logarithm of the EC50 (pEC50) was under 4.00 in the series on Vaccinia virus; under 4.00 in the series with Human alphaherpesvirus 1 [2]; under 4.00 in the series on Human alphaherpesvirus 2; under 4.00 in the series with Human alphaherpesvirus 1 [3]; 4.49 with Human alphaherpesvirus 3 [4]; 4.36 with Human alphaherpesvirus 3 [5]. Further, the MCC at 72 h in [6] is over 100 µM. This compound registered a CC50 at 72 h in series [7] of 60 µM. In addition, the outcome (in series [11]; with Influenza A virus [12]; with Influenza A virus [13]; in the series with Influenza B virus; in the series on Human respirovirus 3; in series [14]) was inactive. Moreover, the outcome (in the series with Sindbis virus; with Punta Toro virus; in [15]; with Coxsackievirus B4; in [16]) was inactive.
